Results as given in ChEMBL document CHEMBL4346672, “Antimicrobial and KPC/AmpC inhibitory activity of functionalized benzosiloxaboroles” (Eur J Med Chem, 2019).
≈ marks a conversion by molar mass, not a printed value. Calls of active or inactive are those of the source. The rule behind the calls is not given here.

Assays:
Saccharomyces cerevisiae [1] = experiment: Antifungal activity against Saccharomyces cerevisiae ATCC 9763 assessed as decrease in fungal cell growth incubated for 24 hrs by E-test; assay type: functional; conditions: ATCC 9763, 24 h
Procedure, shortened: (§1)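 Yeast strains were stored at -80 °C and subcultured twice on Sabouraud dextrose agar for 24–48 h at 30 °C before testing.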

[2] = test system: Meyerozyma guilliermondii; experiment: Antifungal activity against Candida guilliermondii IBA 155 assessed as decrease in fungal cell growth incubated for 24 hrs by E-test; assay type: functional; conditions: IBA 155, 24 h
Procedure, shortened: (§2)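 Yeasts were first subcultured on Sabouraud dextrose agar at 30 °C for 24–48 h. […] The MIC was recorded per Etest recommendations, which covers cases where macro-colonies persist inside the ellipse.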

[3] = test system: Meyerozyma guilliermondii; experiment: Antifungal activity against Candida guilliermondii IBA 155 assessed as diameter of zone inhibition at 0.025 mg incubated for 24 hrs by disc diffusion method; assay type: functional; conditions: IBA 155, 24 h, read-out: DIZ
Procedure, shortened: (§3)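 Disc diffusion on Mueller-Hinton II agar with 2% glucose and 0.5 mg/L methylene blue. Compounds were dissolved in DMSO. Yeasts were subcultured on Sabouraud dextrose agar for 24–48 h at 30 °C before testing. Plates were incubated at 35 °C for 24 h.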

Candida parapsilosis [4] = experiment: Antifungal activity against Candida parapsilosis ATCC 22019 assessed as decrease in fungal cell growth incubated for 24 hrs by E-test; assay type: functional; conditions: Lodderomyces parapsilosis, ATCC 22019, 24 h; procedure, shortened: as §2
Pichia kudriavzevii [5] = experiment: Antifungal activity against Candida krusei ATCC 6258 assessed as diameter of zone inhibition at 0.025 mg incubated for 24 hrs by disc diffusion method; assay type: functional; conditions: ATCC 6258, 24 h, read-out: DIZ; procedure, shortened: as §3
Candida tropicalis [6] = experiment: Antifungal activity against Candida tropicalis IBA 171 assessed as diameter of zone inhibition at 0.025 mg incubated for 24 hrs by disc diffusion method; assay type: functional; conditions: IBA 171, 24 h, read-out: DIZ; procedure, shortened: as §3
Saccharomyces cerevisiae [7] = experiment: Antifungal activity against Saccharomyces cerevisiae ATCC 9763 diameter of zone inhibition at 0.025 mg incubated for 24 hrs by disc diffusion method; assay type: functional; conditions: ATCC 9763, 24 h, read-out: DIZ; procedure, shortened: as §3
Candida albicans [8] = experiment: Antifungal activity against Candida albicans ATCC 90028 assessed as decrease in fungal cell growth incubated for 24 hrs by E-test; assay type: functional; conditions: ATCC 90028, 24 h; procedure, shortened: as §1
Candida albicans [9] = experiment: Antifungal activity against Candida albicans ATCC 90028 assessed as diameter of zone inhibition at 0.025 mg incubated for 24 hrs by disc diffusion method; assay type: functional; conditions: ATCC 90028, 24 h, read-out: DIZ; procedure, shortened: as §3
Pichia kudriavzevii [10] = experiment: Antifungal activity against Candida krusei ATCC 6258 assessed as decrease in fungal cell growth incubated for 24 hrs by E-test; assay type: functional; conditions: ATCC 6258, 24 h; procedure, shortened: as §2
Candida parapsilosis [11] = experiment: Antifungal activity against Candida parapsilosis ATCC 22019 assessed as diameter of zone inhibition at 0.025 mg incubated for 24 hrs by disc diffusion method; assay type: functional; conditions: Lodderomyces parapsilosis, ATCC 22019, 24 h; read-out: DIZ; procedure, shortened: as §3
Candida tropicalis [12] = experiment: Antifungal activity against Candida tropicalis IBA 171 assessed as decrease in fungal cell growth incubated for 24 hrs by E-test; assay type: functional; conditions: IBA 171, 24 h; procedure, shortened: as §2
Pseudomonas aeruginosa = experiment: Antibacterial activity against Pseudomonas aeruginosa ATCC 27853 assessed as diameter of zone inhibition measured after 18 hrs by CLSI disc diffusion method; assay type: functional, organism-based
Procedure, shortened: (§4)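 Disc diffusion on Mueller-Hinton II agar. Compounds dissolved in DMSO. Strains stored at -80 °C and subcultured twice on tryptic soy agar before testing. Inhibition zones read after 35 °C, 18 h.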

[13] = test system: Bordetella bronchiseptica; experiment: Antibacterial activity against Bordetella bronchiseptica ATCC 4617 assessed as diameter of zone inhibition measured after 18 hrs by CLSI disc diffusion method; assay type: functional; procedure, shortened: as §4
Saccharomyces cerevisiae [14] = experiment: Antifungal activity against Saccharomyces cerevisiae ATCC 9763 diameter of zone inhibition incubated for 24 hrs by CLSI disc diffusion method; assay type: functional
Procedure, shortened: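 Disc-diffusion run on Mueller-Hinton II agar with 2% glucose and 0.5 mg/L methylene blue, using compounds in DMSO. Yeast was precultured on Sabouraud dextrose agar (24–48 h, 30 °C). Zones read after 24 h at 35 °C.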

Acinetobacter baumannii = experiment: Antibacterial activity against Acinetobacter baumannii ATCC 19606 assessed as diameter of zone inhibition measured after 18 hrs by CLSI disc diffusion method; assay type: functional; procedure, shortened: as §4
Candida tropicalis [15] = experiment: Antifungal activity against Candida tropicalis IBA 171 assessed as diameter of zone inhibition incubated for 24 hrs by CLSI disc diffusion method; assay type: functional
Procedure, shortened: (§5)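 Yeast disc diffusion on Mueller-Hinton agar supplemented with 2% glucose and 0.5 mg/L methylene blue. Compounds in DMSO. Yeasts subcultured on Sabouraud dextrose agar before testing. Zones read after 35 °C, 24 h.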

Bacillus subtilis = experiment: Antibacterial activity against Bacillus subtilis ATCC 6633 assessed as diameter of zone inhibition measured after 18 hrs by CLSI disc diffusion method; assay type: functional; procedure, shortened: as §4
Escherichia coli = experiment: Antibacterial activity against Escherichia coli ATCC 25922 assessed as diameter of zone inhibition measured after 18 hrs by CLSI disc diffusion method; assay type: functional; procedure, shortened: as §4
Staphylococcus aureus = experiment: Antibacterial activity against Staphylococcus aureus ATCC 6538P assessed as diameter of zone inhibition measured after 18 hrs by CLSI disc diffusion method; assay type: functional; procedure, shortened: as §4
Serratia marcescens = conditions: ATCC 13880
Enterococcus faecalis = experiment: Antibacterial activity against Enterococcus faecalis ATCC 29212 assessed as diameter of zone inhibition measured after 18 hrs by CLSI disc diffusion method; assay type: functional; procedure, shortened: as §4
Klebsiella pneumoniae = conditions: ATCC 13883
Candida parapsilosis [16] = experiment: Antifungal activity against Candida parapsilosis ATCC 22019 assessed as diameter of zone inhibition incubated for 24 hrs by CLSI disc diffusion method; assay type: functional; procedure, shortened: as §5
[17] = test system: Meyerozyma guilliermondii; experiment: Antifungal activity against Candida guilliermondii IBA 155 assessed as diameter of zone inhibition incubated for 24 hrs by CLSI disc diffusion method; assay type: functional; procedure, shortened: as §5
[18] = Dissociation constant, pKa2 of compound in 0.1 M NaOH by potentiometric analysis; assay type: physicochemical
Enterobacter cloacae = experiment: Antibacterial activity against Enterobacter cloacae DSM 6234 assessed as diameter of zone inhibition measured after 18 hrs by CLSI disc diffusion method; assay type: functional; procedure, shortened: as §4
Burkholderia cepacia = experiment: Antibacterial activity against Burkholderia cepacia ATCC 25416 assessed as diameter of zone inhibition measured after 18 hrs by CLSI disc diffusion method; assay type: functional; procedure, shortened: as §4
[19] = test system: Staphylococcus epidermidis; experiment: Antibacterial activity against Staphylococcus epidermidis ATCC 12228 assessed as diameter of zone inhibition measured after 18 hrs by CLSI disc diffusion method; assay type: functional; procedure, shortened: as §4
Enterococcus faecium = experiment: Antibacterial activity against Enterococcus faecium ATCC 6057 assessed as diameter of zone inhibition measured after 18 hrs by CLSI disc diffusion method; assay type: functional; procedure, shortened: as §4
[20] = Dissociation constant, pKa1 of compound in 0.1 M NaOH by potentiometric analysis; assay type: physicochemical
Pichia kudriavzevii [21] = experiment: Antifungal activity against Candida krusei ATCC 6258 assessed as diameter of zone inhibition incubated for 24 hrs by CLSI disc diffusion method; assay type: functional; procedure, shortened: as §5
Candida albicans [22] = experiment: Antifungal activity against Candida albicans ATCC 90028 assessed as diameter of zone inhibition incubated for 24 hrs by CLSI disc diffusion method; assay type: functional; procedure, shortened: as §5
[23] = test system: Stenotrophomonas maltophilia; experiment: Antibacterial activity against Stenotrophomonas maltophilia ATCC 13637 assessed as diameter of zone inhibition measured after 18 hrs by CLSI disc diffusion method; assay type: functional; procedure, shortened: as §4
Proteus mirabilis = experiment: Antibacterial activity against Proteus mirabilis ATCC 12453 assessed as diameter of zone inhibition measured after 18 hrs by CLSI disc diffusion method; assay type: functional; procedure, shortened: as §4

## OC(Cn1cncn1)(Cn1cncn1)c1ccc(F)cc1F [FLUCONAZOLE]
Saccharomyces cerevisiae [1]
  MIC: 16 µg/mL (≈ 52.2 µM)
[2]
  MIC: 0.75 µg/mL (≈ 2.45 µM)
[3]
  zone of inhibition at 25 µg/disc: 40 mm
Candida parapsilosis [4]
  MIC: 2 µg/mL (≈ 6.53 µM)
Pichia kudriavzevii [5]
  zone of inhibition at 25 µg/disc: 16 mm
Candida tropicalis [6]
  zone of inhibition at 25 µg/disc: 39 mm
Saccharomyces cerevisiae [7]
  zone of inhibition at 25 µg/disc: 12 mm
Candida albicans [8]
  MIC: 1 µg/mL (≈ 3.27 µM)
Candida albicans [9]
  zone of inhibition at 25 µg/disc: 43 mm
Pichia kudriavzevii [10]
  MIC: 64 µg/mL (≈ 209 µM)
Candida parapsilosis [11]
  zone of inhibition at 25 µg/disc: 32 mm
Candida tropicalis [12]
  MIC: 0.38 µg/mL (≈ 1.24 µM)

## C[Si]1(C)OB(O)c2cc3c(c(F)c21)[Si](C)(C)OB3O
Pseudomonas aeruginosa
  diameter of the inhibition zone (DIZ): inactive
[13]
  diameter of the inhibition zone (DIZ): inactive
Saccharomyces cerevisiae [14]
  diameter of the inhibition zone (DIZ): inactive
Acinetobacter baumannii
  diameter of the inhibition zone (DIZ): inactive
Candida tropicalis [15]
  diameter of the inhibition zone (DIZ): inactive
Bacillus subtilis
  diameter of the inhibition zone (DIZ): 27 mm
Escherichia coli
  diameter of the inhibition zone (DIZ): inactive
Staphylococcus aureus
  diameter of the inhibition zone (DIZ): 22 mm
Serratia marcescens
  DIZ: inactive
Enterococcus faecalis
  diameter of the inhibition zone (DIZ): 15 mm
Klebsiella pneumoniae
  DIZ: inactive
Candida parapsilosis [16]
  diameter of the inhibition zone (DIZ): inactive
[17]
  diameter of the inhibition zone (DIZ): inactive
[18]
  pKa: 8.6
Enterobacter cloacae
  diameter of the inhibition zone (DIZ): inactive
Burkholderia cepacia
  diameter of the inhibition zone (DIZ): inactive
[19]
  diameter of the inhibition zone (DIZ): 34 mm
Enterococcus faecium
  diameter of the inhibition zone (DIZ): 16 mm
[20]
  pKa: 5.9
Pichia kudriavzevii [21]
  diameter of the inhibition zone (DIZ): inactive
Candida albicans [22]
  diameter of the inhibition zone (DIZ): 11 mm
[23]
  diameter of the inhibition zone (DIZ): inactive
Proteus mirabilis
  diameter of the inhibition zone (DIZ): inactive
